According to PubChem BioAssay AID2369 (The Scripps Research Institute Molecular Screening Center, 2010):
Active and inactive are the calls of the source. How the calls were made is not given here.

Target: Protein phosphatase methylesterase 1 (Mus musculus) (UniProt Q8BVQ5)
Test: PME-1 probe labeling blockade in lysate – cell lysate, mouse brain cytosol, FP-rhodamine, in-gel fluorescence, orthogonal assay for PME-1 inhibitor project, late-stage follow-up (AID 2369)
Details: FP-rhodamine gel ABPP, band fluorescence, at 20 µM, hits give high values
Summary of the method: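 System: native PME-1, mouse brain cytosol / Quantity: cytosol, 2 mg/mL / Reagent: FP-rhodamine probe, 75 nM / Compound: 20 µM single dose / Times: compound pre-incubation 30 min at 25 °C, probe labeling 45 min / Measured by: in-gel fluorescence scanning of probe-labeled bands / Evaluation: percent PME-1 inhibition from integrated band optical density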

Sequence of Protein phosphatase methylesterase 1 (Mus musculus) (Q8BVQ5 whole entry, looked up): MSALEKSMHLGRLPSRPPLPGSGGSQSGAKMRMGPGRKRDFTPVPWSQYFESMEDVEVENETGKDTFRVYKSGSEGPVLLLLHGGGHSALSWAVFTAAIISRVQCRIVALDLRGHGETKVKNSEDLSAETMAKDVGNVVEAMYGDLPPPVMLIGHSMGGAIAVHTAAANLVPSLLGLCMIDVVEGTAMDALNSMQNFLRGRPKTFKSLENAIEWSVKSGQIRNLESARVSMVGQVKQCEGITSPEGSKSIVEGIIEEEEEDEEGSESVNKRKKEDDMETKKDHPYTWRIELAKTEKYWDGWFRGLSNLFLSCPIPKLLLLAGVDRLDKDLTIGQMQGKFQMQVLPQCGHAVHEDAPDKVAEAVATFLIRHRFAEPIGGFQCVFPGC

| SMILES | inhibition |
| --- | --- |
| N#C/C(=C\c1cccn1S(=O)(=O)c1cccc(C#N)c1)S(=O)(=O)c1ccc(Cl)cc1 | 85% |
| N#C/C(=C\c1cccn1-c1ccc(OC(F)(F)F)cc1)S(=O)(=O)c1ccccc1 | 0% (inactive) |
| N#C/C(=C\c1cccn1S(=O)(=O)c1cccc(Cl)c1)S(=O)(=O)c1ccc(F)cc1 | 80% |
| N#C/C(=C\c1cccn1S(=O)(=O)c1cccc(OC(F)(F)F)c1)S(=O)(=O)c1ccc(F)cc1 | 75% |
| N#C/C(=C\c1cccn1S(=O)(=O)c1cccc(C#N)c1)S(=O)(=O)c1ccc(Br)cc1 | 70% |
| CS(=O)(=O)/C(C#N)=C/c1cccn1-c1ccc(C(F)(F)F)cc1 | 0% (inactive) |
| CS(=O)(=O)/C(C#N)=C/c1cn(Cc2cnc(Cl)s2)c2ccccc12 | 0% (inactive) |
| CS(=O)(=O)/C(C#N)=C\c1cnc(S(=O)(=O)c2ccccc2)s1 | 0% (inactive) |
| CS(=O)(=O)/C(C#N)=C/c1cccn1-c1ccc(OC(F)(F)F)cc1 | 0% (inactive) |
| COC(=O)c1[nH]c2ccccc2c1/C=C(\C#N)S(C)(=O)=O | 0% (inactive) |
| COc1ccc2[nH]c(/C=C(\C#N)S(C)(=O)=O)cc2c1 | 0% (inactive) |
| CCSc1ncc(/C=C(/C#N)S(C)(=O)=O)n1C | 0% (inactive) |
| CS(=O)(=O)/C(C#N)=C\c1ccc(-n2cc(/C=C(/C#N)S(C)(=O)=O)c3ccccc32)cc1 | 0% (inactive) |
| Cc1ccc(-c2nc3sccn3c2/C=C(\C#N)S(C)(=O)=O)cc1 | 0% (inactive) |
| Cc1cc(C)n(-c2ccc(-n3cccc3/C=C(\C#N)S(C)(=O)=O)cc2)n1 | 0% (inactive) |
| N#C/C(=C\c1cccn1-c1cc(Cl)cc(Cl)c1)S(=O)(=O)c1ccccc1 | 0% (inactive) |
| Cc1ccc(-n2cccc2/C=C(\C#N)S(C)(=O)=O)c([N+](=O)[O-])c1 | 0% (inactive) |
| N#C/C(=C\c1cccn1S(=O)(=O)c1cccc([N+](=O)[O-])c1)S(=O)(=O)c1ccc(F)cc1 | 90% |
| COc1cccc(S(=O)(=O)n2cccc2/C=C(\C#N)S(=O)(=O)c2ccc(F)cc2)c1 | 60% (inactive) |
| Cc1cc(C)n(-c2ccc(-n3cccc3/C=C(/C#N)S(=O)(=O)c3ccccc3)cc2)n1 | 0% (inactive) |
| N#C/C(=C\c1cccn1S(=O)(=O)c1cccc(C(=O)O)c1)S(=O)(=O)c1ccc(F)cc1 | 60% (inactive) |
| Cc1cc(C)c(/C=C(\C#N)S(=O)(=O)c2ccccc2)[nH]1 | 0% (inactive) |
| N#C/C(=C\c1cccn1-c1ccc(Cl)cc1)S(=O)(=O)c1ccccc1 | 0% (inactive) |
